Reference: ChEMBL document CHEMBL3425429
Active and inactive are the calls of the source. The rule behind the calls is not given here.

What was measured:
MDA-MB-231 [1] = test: Induction of apoptosis in human MDA-MB-231 cells assessed as early apoptotic cells at 0.1 uM after 48 hrs by annexin V-FITC/propidium iodide staining-based flow cytometric analysis (reference value: […]); format: functional
[2] = target: Serine/threonine-protein kinase pim-1 (Homo sapiens, UniProt P11309); test: Inhibition of human Pim1
Method in brief: (§1)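 Recombinant human protein kinases screened through the Eurofins KinaseProfiler service. IC50 values are means of two independent experiments.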

[3] = target: RAC-beta serine/threonine-protein kinase (Homo sapiens, UniProt P31751); test: Inhibition of human PKBbeta; method in brief: as §1
MDA-MB-231 [4] = test: Induction of apoptosis in human MDA-MB-231 cells assessed as viable cells at 0.3 uM after 48 hrs by annexin V-FITC/propidium iodide staining-based flow cytometric analysis (reference value: 94.4%); format: functional; details: MDA-MB-231, 48 h, read-out: Activity
MDA-MB-231 [5] = test: Induction of apoptosis in human MDA-MB-231 cells assessed as late apoptotic cells at 0.3 uM after 48 hrs by annexin V-FITC/propidium iodide staining-based flow cytometric analysis (reference value: 4.25%); format: functional
[6] = target: Proto-oncogene tyrosine-protein kinase Src (Homo sapiens, UniProt P12931)
[7] = Cytotoxicity against human HBL1 cells assessed as cell viability after 72 hrs by MTT assay; format: functional, cell-based; details: HBL1, 72 h
[8] = Cmax in Sprague-Dawley rat at 10 mg/kg, po by LC/MS analysis; format: ADME, organism-based; design: dose 10 mg/kg, route oral; details: in vivo
Method in brief: (§2)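 Single oral gavage dose in male Sprague-Dawley rats fasted overnight; serial blood drawn via surgically placed jugular vein catheters at set times, plasma separated at once and measured by HPLC-MS/MS; noncompartmental parameters fitted; n=5.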

[9] = Clearance in Sprague-Dawley rat at 10 mg/kg, po by LC/MS analysis; format: ADME, organism-based; design: dose 10 mg/kg, route oral; details: in vivo; method in brief: as §2
MDA-MB-231 [10] = test: Cell cycle arrest in human MDA-MB-231 cells assessed as accumulation at G0/G1 phase at 0.1 to 0.3 uM after 24 to 48 hrs by flow cytometric analysis; format: functional, cell-based
Bcr/Abl fusion protein = Bcr/Abl fusion protein (Homo sapiens, UniProt P00519); test: Inhibition of human BCR/ABL; format: protein assay
Method in brief: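 Recombinant human BCR-ABL kinase, tested as part of a selected kinase panel through a commercial kinase-profiling service. IC50 is the mean of two independent experiments.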

MDA-MB-231 [11] = test: Antitumor activity against human MDA-MB-231 cells xenografted in SCID mouse assessed as reduction in number of proliferating cells in tumor at 30 mg/kg/day, po administered for 18 days measured post last dose by Ki67 staining-based assay; format: functional, organism-based
Method in brief: (§3)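 SCID mice carrying subcutaneous MDA-MB-231 xenografts received oral dosing once daily for 18 days (vehicle 25% PEG400 plus 5% DMSO in sterile water); at the end, tumors formalin-fixed and paraffin-embedded, 4–8 μm sections immunostained (Ki67, phospho-proteins) or TUNEL/AP-Red labelled, and compared with control.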

Mus musculus [12] = test: Toxicity in SCID mouse xenografted with human MDA-MB-231 cells at 7.5 to 15 mg/kg/day, po qd administered for 18 days measured everyday during compound dosing; format: organism-based; design: route oral; details: in vivo, 432 h
Method in brief: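 SCID mice (5–6 weeks) implanted subcutaneously with 100 μL of MDA-MB-231 suspension at 5 ×10^7 per mL. At 150–200 mm3 tumours, mice were randomised (6 per group) and dosed orally once daily for 18 days in water with 25% PEG400 plus 5% DMSO. Side effects were monitored daily.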

MDA-MB-231 [13] = test: Effect on AKT phosphorylation in human MDA-MB-231 cells at 0.001 to 1 uM after 20 hrs by Western blot analysis; format: cell-based
Method in brief: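 MDA-MB-231 cells exposed to a concentration series for 20 h at 37 °C, lysed in RIPA with protease inhibitor cocktail, cleared by centrifugation, protein quantified by Bradford, resolved by SDS-PAGE, transferred to PVDF and immunoblotted.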

MDA-MB-231 [14] = test: Induction of apoptosis in human MDA-MB-231 cells assessed as late apoptotic cells at 0.03 uM after 24 hrs by annexin V-FITC/propidium iodide staining-based flow cytometric analysis (reference value: 2.67%); format: functional
[15] = target: Serine/threonine-protein kinase Chk1 (Homo sapiens, UniProt O14757); test: Inhibition of human CHK1; method in brief: as §1
Focal adhesion kinase 1 = Focal adhesion kinase 1 (Homo sapiens, UniProt Q05397); test: Inhibition of human FAK; method in brief: as §1
MDA-MB-231 [16] = test: Antitumor activity against human MDA-MB-231 cells xenografted in SCID mouse assessed as increase in number of apoptotic cells in tumor at 30 mg/kg/day, po administered for 18 days measured post last dose by TUNEL assay; format: functional, organism-based; method in brief: as §3
MDA-MB-231 [17] = test: cells; details: Homo sapiens, MDA-MB-231, 72 h
Mus musculus [18] = test: In vivo inhibition of Src phosphorylation in tumor of SCID mouse xenografted with human MDA-MB-231 cells at 30 mg/kg/day, po administered for 18 days measured post last dose by immunohistochemical analysis relative to vehicle-treated control; format: functional, organism-based; method in brief: as §3
MDA-MB-435 = test: Cytotoxicity against human MDA-MB-435 cells assessed as cell viability after 72 hrs by MTT assay; format: functional, cell-based; details: MDA-MB-435, 72 h
[19] = target: Serine/threonine-protein kinase mTOR (Homo sapiens, UniProt P42345); test: Inhibition of human mTOR; method in brief: as §1
MDA-MB-231 [20] = test: Antiinvasive activity against human MDA-MB-231 cells at 0.1 uM after 24 hrs by transwell assay; format: functional, cell-based
[21] = target: Serine/threonine-protein kinase TBK1 (Homo sapiens, UniProt Q9UHD2); test: Inhibition of human TBK1; method in brief: as §1
MDA-MB-231 [22] = test: Induction of apoptosis in human MDA-MB-231 cells assessed as late apoptotic cells at 0.1 uM after 48 hrs by annexin V-FITC/propidium iodide staining-based flow cytometric analysis (reference value: 4.25%); format: functional
MDA-MB-453 = test: Cytotoxicity against human MDA-MB-453 cells assessed as cell viability after 72 hrs by MTT assay; format: functional, cell-based; details: MDA-MB-453, 72 h
[23] = target: RAC-alpha serine/threonine-protein kinase (Homo sapiens, UniProt P31749); test: Inhibition of human PKBalpha; method in brief: as §1
MCF7 = test: Cytotoxicity against human MCF7 cells assessed as cell viability after 72 hrs by MTT assay; format: functional, cell-based; details: MCF7, 72 h
[24] = target: NUAK family SNF1-like kinase 1 (Homo sapiens, UniProt O60285); test: Inhibition of human Ark5; method in brief: as §1
MDA-MB-231 [25] = test: Induction of apoptosis in human MDA-MB-231 cells assessed as early apoptotic cells at 0.03 uM after 48 hrs by annexin V-FITC/propidium iodide staining-based flow cytometric analysis (reference value: […]); format: functional
MDA-MB-231 [26] = test: Induction of apoptosis in human MDA-MB-231 cells assessed as early apoptotic cells at 0.3 uM after 24 hrs by annexin V-FITC/propidium iodide staining-based flow cytometric analysis (reference value: 1.58%); format: functional
MDA-MB-231 [27] = test: Induction of apoptosis in human MDA-MB-231 cells assessed as early apoptotic cells at 0.3 uM after 48 hrs by annexin V-FITC/propidium iodide staining-based flow cytometric analysis (reference value: […]); format: functional
Rattus norvegicus = test: AUC (0 to infinity) in Sprague-Dawley rat at 10 mg/kg, po by LC/MS analysis; format: ADME, organism-based, Plasma; design: time infinity, dose 10 mg/kg, route oral; details: in vivo; method in brief: as §2

Chain of NUAK family SNF1-like kinase 1 (O60285 whole entry): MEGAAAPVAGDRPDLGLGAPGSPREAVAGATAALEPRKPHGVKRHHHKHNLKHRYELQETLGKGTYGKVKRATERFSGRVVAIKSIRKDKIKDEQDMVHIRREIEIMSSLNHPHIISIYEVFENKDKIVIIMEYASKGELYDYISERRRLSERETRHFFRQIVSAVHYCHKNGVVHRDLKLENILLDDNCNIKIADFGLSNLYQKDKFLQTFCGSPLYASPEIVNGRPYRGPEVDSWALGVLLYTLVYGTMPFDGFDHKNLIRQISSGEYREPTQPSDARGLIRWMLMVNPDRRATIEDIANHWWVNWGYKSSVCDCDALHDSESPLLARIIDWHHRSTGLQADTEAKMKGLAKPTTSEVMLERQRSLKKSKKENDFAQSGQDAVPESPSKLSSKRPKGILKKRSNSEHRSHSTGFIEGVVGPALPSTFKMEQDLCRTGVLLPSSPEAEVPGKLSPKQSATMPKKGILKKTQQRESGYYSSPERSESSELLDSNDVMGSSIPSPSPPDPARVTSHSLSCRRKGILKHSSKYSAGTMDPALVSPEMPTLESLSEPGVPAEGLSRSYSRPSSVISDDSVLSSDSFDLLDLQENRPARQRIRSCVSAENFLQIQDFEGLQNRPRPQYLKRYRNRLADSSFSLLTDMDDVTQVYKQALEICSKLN
Chain of Proto-oncogene tyrosine-protein kinase Src (P12931 2-536 limits assumed): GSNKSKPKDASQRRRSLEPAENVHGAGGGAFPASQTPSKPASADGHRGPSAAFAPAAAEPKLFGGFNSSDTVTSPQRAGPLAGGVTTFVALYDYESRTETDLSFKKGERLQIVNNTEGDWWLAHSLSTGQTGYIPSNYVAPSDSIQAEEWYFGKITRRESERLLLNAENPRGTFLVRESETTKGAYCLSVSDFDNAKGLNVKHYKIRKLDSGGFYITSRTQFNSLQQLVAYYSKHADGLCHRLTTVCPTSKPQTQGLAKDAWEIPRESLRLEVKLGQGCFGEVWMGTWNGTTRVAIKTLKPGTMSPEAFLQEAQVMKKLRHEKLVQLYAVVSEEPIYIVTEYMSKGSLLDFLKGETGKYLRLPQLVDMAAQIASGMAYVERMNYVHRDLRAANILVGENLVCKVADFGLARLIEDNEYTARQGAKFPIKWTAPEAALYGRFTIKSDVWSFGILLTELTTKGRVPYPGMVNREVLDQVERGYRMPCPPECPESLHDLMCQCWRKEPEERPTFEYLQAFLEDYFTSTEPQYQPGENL
Chain of Focal adhesion kinase 1 (Q05397 whole entry): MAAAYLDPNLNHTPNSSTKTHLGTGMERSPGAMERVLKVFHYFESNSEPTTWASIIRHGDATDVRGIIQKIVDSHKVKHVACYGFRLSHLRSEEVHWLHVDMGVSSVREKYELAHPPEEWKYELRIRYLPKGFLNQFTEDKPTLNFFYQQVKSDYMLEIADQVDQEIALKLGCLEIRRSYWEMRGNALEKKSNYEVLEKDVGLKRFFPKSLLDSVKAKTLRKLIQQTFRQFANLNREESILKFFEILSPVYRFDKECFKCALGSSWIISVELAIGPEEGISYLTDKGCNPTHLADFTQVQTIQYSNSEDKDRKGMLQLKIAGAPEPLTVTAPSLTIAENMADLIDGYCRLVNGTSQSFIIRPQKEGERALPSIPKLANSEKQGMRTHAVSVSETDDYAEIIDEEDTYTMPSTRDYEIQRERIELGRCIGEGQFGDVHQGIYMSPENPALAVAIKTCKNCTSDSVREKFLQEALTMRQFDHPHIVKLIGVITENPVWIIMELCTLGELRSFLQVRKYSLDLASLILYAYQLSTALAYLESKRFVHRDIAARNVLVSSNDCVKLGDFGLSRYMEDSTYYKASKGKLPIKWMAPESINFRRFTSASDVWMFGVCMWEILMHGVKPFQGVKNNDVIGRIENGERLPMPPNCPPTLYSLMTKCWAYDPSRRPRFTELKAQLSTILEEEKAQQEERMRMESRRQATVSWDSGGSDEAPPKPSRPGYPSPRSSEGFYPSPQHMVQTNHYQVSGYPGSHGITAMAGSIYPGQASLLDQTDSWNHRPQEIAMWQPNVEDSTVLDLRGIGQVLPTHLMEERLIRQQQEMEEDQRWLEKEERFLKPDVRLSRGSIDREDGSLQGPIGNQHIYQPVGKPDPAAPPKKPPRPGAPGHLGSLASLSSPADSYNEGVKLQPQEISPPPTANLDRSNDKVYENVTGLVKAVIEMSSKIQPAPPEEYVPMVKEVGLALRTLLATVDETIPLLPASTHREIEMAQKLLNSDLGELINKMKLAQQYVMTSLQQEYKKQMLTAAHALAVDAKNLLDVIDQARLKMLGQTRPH
Chain of RAC-beta serine/threonine-protein kinase (P31751 whole entry): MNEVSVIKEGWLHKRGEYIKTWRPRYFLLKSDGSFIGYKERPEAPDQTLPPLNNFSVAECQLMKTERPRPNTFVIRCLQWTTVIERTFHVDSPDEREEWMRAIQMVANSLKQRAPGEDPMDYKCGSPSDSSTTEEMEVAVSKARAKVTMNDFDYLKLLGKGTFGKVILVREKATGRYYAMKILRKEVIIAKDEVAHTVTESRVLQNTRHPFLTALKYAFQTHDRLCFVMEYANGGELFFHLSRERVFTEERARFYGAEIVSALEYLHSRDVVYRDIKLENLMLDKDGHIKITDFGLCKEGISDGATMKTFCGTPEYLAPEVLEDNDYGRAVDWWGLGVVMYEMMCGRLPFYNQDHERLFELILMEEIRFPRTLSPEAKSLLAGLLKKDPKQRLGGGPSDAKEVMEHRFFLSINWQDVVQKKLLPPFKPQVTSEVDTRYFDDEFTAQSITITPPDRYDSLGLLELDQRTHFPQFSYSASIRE
Chain of Serine/threonine-protein kinase Chk1 (O14757 whole entry): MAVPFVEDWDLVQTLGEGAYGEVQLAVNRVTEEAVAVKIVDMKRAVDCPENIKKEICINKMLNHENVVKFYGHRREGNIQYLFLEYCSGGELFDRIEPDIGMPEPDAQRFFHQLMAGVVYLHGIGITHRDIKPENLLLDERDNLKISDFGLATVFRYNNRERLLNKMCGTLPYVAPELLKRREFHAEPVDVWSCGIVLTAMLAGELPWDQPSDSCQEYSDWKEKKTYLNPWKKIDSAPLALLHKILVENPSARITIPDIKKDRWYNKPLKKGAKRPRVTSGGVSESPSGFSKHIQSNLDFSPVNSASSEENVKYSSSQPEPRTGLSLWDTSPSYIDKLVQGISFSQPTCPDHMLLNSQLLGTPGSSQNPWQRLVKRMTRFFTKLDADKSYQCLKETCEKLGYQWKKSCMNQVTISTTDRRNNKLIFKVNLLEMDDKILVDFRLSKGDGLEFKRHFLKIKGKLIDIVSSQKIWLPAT
Chain of RAC-alpha serine/threonine-protein kinase (P31749 whole entry): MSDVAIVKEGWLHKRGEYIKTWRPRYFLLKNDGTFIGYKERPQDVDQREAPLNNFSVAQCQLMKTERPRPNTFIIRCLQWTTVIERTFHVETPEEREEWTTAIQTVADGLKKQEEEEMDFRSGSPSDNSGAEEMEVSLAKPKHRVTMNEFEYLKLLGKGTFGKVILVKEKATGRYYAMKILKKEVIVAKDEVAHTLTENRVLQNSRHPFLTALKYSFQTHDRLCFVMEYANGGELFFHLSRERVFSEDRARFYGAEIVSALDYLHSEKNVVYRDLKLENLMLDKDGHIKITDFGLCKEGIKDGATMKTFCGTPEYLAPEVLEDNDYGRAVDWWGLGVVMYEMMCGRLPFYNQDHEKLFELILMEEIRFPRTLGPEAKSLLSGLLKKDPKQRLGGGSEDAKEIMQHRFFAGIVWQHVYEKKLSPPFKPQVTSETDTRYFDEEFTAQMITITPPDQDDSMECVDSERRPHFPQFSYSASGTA
Chain of Serine/threonine-protein kinase pim-1 (P11309 whole entry): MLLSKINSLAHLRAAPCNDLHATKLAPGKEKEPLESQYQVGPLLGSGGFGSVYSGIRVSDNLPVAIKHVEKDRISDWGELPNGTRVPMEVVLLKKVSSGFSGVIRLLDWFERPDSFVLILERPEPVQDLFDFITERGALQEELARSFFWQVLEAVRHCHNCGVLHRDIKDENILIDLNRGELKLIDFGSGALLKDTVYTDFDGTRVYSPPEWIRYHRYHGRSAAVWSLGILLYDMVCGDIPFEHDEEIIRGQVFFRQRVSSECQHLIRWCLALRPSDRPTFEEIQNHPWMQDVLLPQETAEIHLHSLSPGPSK
Chain of Serine/threonine-protein kinase TBK1 (Q9UHD2 whole entry): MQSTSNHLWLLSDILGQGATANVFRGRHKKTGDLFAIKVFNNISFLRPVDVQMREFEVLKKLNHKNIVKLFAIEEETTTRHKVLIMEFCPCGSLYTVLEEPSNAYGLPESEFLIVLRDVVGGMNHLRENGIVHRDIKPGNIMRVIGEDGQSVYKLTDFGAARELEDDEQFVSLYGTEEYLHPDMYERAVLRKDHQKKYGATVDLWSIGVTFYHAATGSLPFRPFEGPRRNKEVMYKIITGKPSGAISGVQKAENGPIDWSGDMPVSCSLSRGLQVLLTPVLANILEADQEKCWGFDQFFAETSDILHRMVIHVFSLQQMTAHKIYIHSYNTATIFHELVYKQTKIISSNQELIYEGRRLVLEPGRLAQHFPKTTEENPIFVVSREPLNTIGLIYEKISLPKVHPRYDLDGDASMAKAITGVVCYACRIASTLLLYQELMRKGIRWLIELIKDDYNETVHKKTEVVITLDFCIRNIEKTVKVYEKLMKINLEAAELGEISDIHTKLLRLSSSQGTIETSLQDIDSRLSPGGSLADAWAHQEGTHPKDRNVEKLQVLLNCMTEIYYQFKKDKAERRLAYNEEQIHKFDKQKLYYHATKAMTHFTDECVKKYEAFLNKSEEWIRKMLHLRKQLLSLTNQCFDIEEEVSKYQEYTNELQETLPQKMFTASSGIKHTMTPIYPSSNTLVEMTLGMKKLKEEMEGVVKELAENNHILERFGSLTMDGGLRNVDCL

IC50 [2]: > 10 µM | IC50 [3]: > 10 µM | IC50 [6]: 0.03 µM | Cmax [8]: 215 ng/mL | CL/F [9]: 35 mL/min/kg | IC50 (Bcr/Abl fusion protein): 0.001 µM | IC50 [15]: > 10 µM | IC50 (Focal adhesion kinase 1): > 10 µM | IC50 (MDA-MB-231 [17]): 0.011 µM | IC50 [19]: > 10 µM | IC50 [21]: > 10 µM | IC50 [23]: > 10 µM | IC50 [24]: > 10 µM | AUC (Rattus norvegicus): 4772.5 µg/L/h
Structure (SMILES): CCn1nc(C#Cc2cc(C(=O)Nc3ccc(CN4CCN(C)CC4)c(C(F)(F)F)c3)ccc2C)c2c(N)ncnc21
Activity (MDA-MB-231 [1]): 13.9% | viability at 0.3 µM (MDA-MB-231 [4]): 63.2% | Activity (MDA-MB-231 [5]): 10.3% | IC50 [7]: 10 µM | Activity (MDA-MB-231 [10]): Active | Activity (MDA-MB-231 [11]): Active | Activity (Mus musculus [12]): Non-toxic | Activity (MDA-MB-231 [13]): inactive | Activity (MDA-MB-231 [14]): 3.92% | Activity (MDA-MB-231 [16]): Active | inhibition (Mus musculus [18]): Active | IC50 (MDA-MB-435): 0.005 µM | Activity (MDA-MB-231 [20]): Active | Activity (MDA-MB-231 [22]): 15.9% | IC50 (MDA-MB-453): 0.325 µM | IC50 (MCF7): 7.25 µM | Activity (MDA-MB-231 [25]): 3.23% | Activity (MDA-MB-231 [26]): 6.51% | Activity (MDA-MB-231 [27]): 24.1%
